Most compounds without a hit are left out; they make up all but 3.6% or so of the library.
EBNA-1 inhibitor – EBNA-1 DNA-binding inhibitors, primary screen, biochemical, fluorescence polarization; inhibition, % at 14.8 µM; actives 0.34% (n = 300,000); AID 1950, 2009; in the data active means inhibition above about 28%
GRIN3A LBD mod – binders of NR3A ligand-binding domain, primary screen, biophysical, differential scanning fluorimetry, uHTS; AID 1259313, 2017; Tm shift relative to glycine control, % at 25 µM; NR3A LBD differential scanning fluorimetry, Tm shift; 0% = protein alone, 100% = glycine-bound protein; actives 2.5% (n = 340,000);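 active means melting temperature shift of at least 10% of the positive control shift, at one fixed dose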
FGF22 binding – binders of human FGF22 protein, primary screen, FGF22 synaptogenesis inhibitor project, biophysical, thermal shift, single point. recombinant FGF22 thermal shift, SYPRO orange fluorescence; percent of sucrose octasulfate shift, DMSO zero. actives 1.5% (n = 340,000). activity (Tm shift, normalised), % at 9.99 µM. AID 651658, 2012;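 active means mean Tm shift, scaled 0 neutral to 100 positive control, at about 1.3% or above, every replicate too, limit read from the data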
Target sequence (Q9HCT0 whole entry, looked up): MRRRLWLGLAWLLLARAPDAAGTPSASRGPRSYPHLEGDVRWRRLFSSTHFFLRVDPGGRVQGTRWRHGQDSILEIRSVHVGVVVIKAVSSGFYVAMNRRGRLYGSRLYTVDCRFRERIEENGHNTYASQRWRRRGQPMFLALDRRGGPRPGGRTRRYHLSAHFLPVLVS
HCV NS3 hel inh – inhibitors of HCV NS3 helicase, primary screen, biochemical, Cy5 molecular beacon fluorescence; Hepatitis C virus NS3 helicase; NS3 helicase DNA unwinding; inhibition, % at 10.9 µM; actives 0.56% (n = 290,000);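 active means inhibition above the mean of all tested compounds plus 3 SD, set per campaign, cut at about 35% in these data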;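 further: 0% = DMSO wells and 100% = thioflavine S control wells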
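Assay system – hepatitis C virus NS3 helicase domain fragment enzyme · Buffer or medium – MOPS pH 6.5, MgCl2, DTT, Tween20, BSA · Reagent – Cy5/quencher beacon DNA duplex and ATP to start · Compound – single 10.9 µM dose · Timing – 1 h at 25 °C · Technique – Cy5 beacon fluorescence read at start and 1 h · Measure – % inhibition of unwinding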
ZTA counter – counter-screen for EBNA-1 inhibitors: inhibitors of Epstein-Barr virus ZTA | P03206 | ZTA-DNA binding, fluorescence polarization | inhibition, % at 11 µM | actives 0.15% (n = 320,000); in the data active means inhibition above about 33%
Target sequence (P03206 whole entry, looked up): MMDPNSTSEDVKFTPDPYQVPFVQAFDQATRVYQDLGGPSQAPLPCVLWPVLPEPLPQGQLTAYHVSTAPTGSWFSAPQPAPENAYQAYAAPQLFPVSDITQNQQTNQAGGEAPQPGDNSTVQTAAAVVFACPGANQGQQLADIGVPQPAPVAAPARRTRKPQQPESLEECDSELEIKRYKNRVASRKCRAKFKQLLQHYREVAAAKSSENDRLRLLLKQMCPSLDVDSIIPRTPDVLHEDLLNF
DNA FID counter – compounds displacing fluorescent DNA intercalator, primary screen, artefact control for HCV NS3 helicase inhibitor project, biochemical, FID fluorescence; actives 0.17% (n = 290,000); AID 1845, 2009; DNA fluorescent intercalator displacement; inhibition, % at 7.9 µM; in the data active means inhibition above about 37%;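 further: 0% = vehicle and 100% = reference compound; higher means more ethidium bromide displaced from hairpin DNA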
Starred values were filed as active, the others as inactive; x = not tested or not shown.

SMILES | EBNA-1 inhibitor | GRIN3A LBD mod | FGF22 binding | HCV NS3 hel inh | ZTA counter | DNA FID counter
CNC[C@H]1Oc2ccc(NC(=O)Nc3ccc4c(c3)OCO4)cc2C(=O)N([C@@H](C)CO)C[C@H]1C | x | x | 0.6 | x | x | x
CCC(=O)Nc1ccc2c(c1)C(=O)N(C)[C@@H]1CC[C@H](CC(=O)NCc3ccc(OC)cc3)O[C@@H]1CO2 | x | x | -0.3 | x | x | x
Fc1ccc(NC(=S)Nc2ccc(F)c(Cl)c2)cc1Cl | -0.5 | 12.3* | x | -2.4 | -15.5 | 0.9
C[C@H](CO)N1C[C@H](C)[C@@H](CN(C)C(=O)Nc2ccc3c(c2)OCO3)Oc2ccc(NC(=O)Cc3cn(C)c4ccccc34)cc2CC1=O | x | x | -0.1 | x | x | x
Cc1ccc(/C=C2\SC(=S)N(CCCC(=O)Nc3nccs3)C2=O)cc1 | 9.4 | 10.5* | 0.1 | 3.8 | 3.5 | -0.7
CCCCNC(=O)Nc1ccccc1C(=O)NCCC | 7.8 | -0.6 | x | 7.3 | 0.9 | -3.9
COc1ccc2c3c(n(C)c2c1)[C@H](CO)N(S(C)(=O)=O)CC31CCN(Cc2nccs2)CC1 | x | x | -0.2 | x | x | x
COc1cc(/C=N/NC(=O)COc2ccc(Cl)cc2)ccc1OS(=O)(=O)c1ccc(C)cc1 | 10.0 | 11.7* | x | -0.6 | 2.3 | -17.6
CC(C)CNC(=O)C1Nc2ccccc2C2C=CCC12 (stereo not given) | -0.3 | -10.4 | -0.1 | x | 7.2 | x
Cc1ccc(S(=O)(=O)N2CCN(C(=O)CC(C)C)CC2)cc1 | 0.2 | -2.4 | 0.3 | 16.1 | -19.1 | -30.3
O=C(Nc1ccc2[nH]c(=S)sc2c1)c1ccccc1 | -3.3 | 21.1* | x | 2.1 | -0.4 | 2.5
C/C(=N/NC(=O)c1ccncc1)C1=C(O)CC(C)(C)CC1=O | 1.3 | 0.8 | 44.0* | 7.2 | 12.4 | -9.2
C[C@H](CO)N1C[C@H](C)[C@H](CN(C)Cc2ccc(-c3ccccc3)cc2)Oc2c(NC(=O)C3CC3)cccc2C1=O | x | x | 0.0 | x | x | x
O=C(NCCCn1ccnc1)/C(=C/c1ccco1)NC(=O)c1ccco1 | 6.4 | -0.1 | -0.1 | 1.8 | 12.7 | -1.3
COc1ccc(NC(=O)Nc2ccc3c(c2)C(=O)N([C@@H](C)CO)C[C@H](C)[C@H](CN(C)C)OCCCC[C@H](C)O3)cc1 | x | x | -0.1 | x | x | x
Oc1ccccc1-c1nc(NCc2cccnc2)c2ccccc2n1 | 12.9 | 2.4 | -0.3 | -16.5 | 10.0 | 5.3
COc1ccc(NC(=O)c2cccc(N3C(=O)C4C5C=CC(C6CC56)C4C3=O)c2)cc1 (stereo not given) | 10.1 | 22.6* | 0.0 | -12.1 | 10.5 | -25.5
Cc1nc2cc(NC(=O)CCS(=O)(=O)c3ccccc3)ccc2s1 | 6.4 | -0.8 | 43.6* | 4.2 | -10.3 | -8.8
CC1(C)CC(=O)N(Cc2ccccc2)C(=O)C1 | -6.3 | 0.4 | -0.1 | 7.6 | -8.7 | 0.7
O=C1NC(=S)S/C1=C\c1cc(Cl)cc(Cl)c1O | x | 16.6* | 0.9 | x | x | x
COC(=O)c1cc2ccccc2c(-c2c(O)ccc3ccccc23)c1O | -13.1 | 11.7* | x | -19.4 | -5.5 | -12.3
COc1cc2c(cc1NC(=O)C(C)OC(=O)c1ccc(S(=O)(=O)Nc3ccccc3Cl)cc1)oc1ccccc12 (stereo not given) | 8.4 | 10.2* | -0.1 | 6.3 | 4.3 | 1.0
Cc1ccc(NC(=S)Nc2ccc(OC(F)F)c(Cl)c2)cc1F | -3.8 | 32.0* | 42.9* | -2.0 | -3.8 | -1.1
Nc1nc(Nc2ccccc2F)nc(N2CCOCC2)c1[N+](=O)[O-] | 1.3 | 15.4* | -0.2 | 3.6 | 6.4 | -2.5
C[C@@H]1CN([C@H](C)CO)C(=O)c2cc(NC(=O)c3ccccc3)ccc2O[C@@H](C)CCCCO[C@H]1CN(C)Cc1ccncc1 | x | x | 0.2 | x | x | x
O=C(Nc1cccc(Cl)c1)N[C@H]1CC[C@@H](CCn2cc(Cc3ccccc3)nn2)O[C@H]1CO | x | x | -0.1 | x | x | x
Cc1cc(=O)[nH]c(/N=C(\N)Nc2ccc3c(c2)OCCO3)n1 | 4.2 | -2.3 | 43.6* | 2.5 | 2.3 | -2.6
